Here are results for 13 molecules from ChEMBL document CHEMBL1145506, “Activation of inhibitors by sortase triggers irreversible modification of the active site” (J Biol Chem, 2007).

In one data set the target is T1, Papain (Carica papaya) (UniProt P00784).
T1 sequence (whole entry): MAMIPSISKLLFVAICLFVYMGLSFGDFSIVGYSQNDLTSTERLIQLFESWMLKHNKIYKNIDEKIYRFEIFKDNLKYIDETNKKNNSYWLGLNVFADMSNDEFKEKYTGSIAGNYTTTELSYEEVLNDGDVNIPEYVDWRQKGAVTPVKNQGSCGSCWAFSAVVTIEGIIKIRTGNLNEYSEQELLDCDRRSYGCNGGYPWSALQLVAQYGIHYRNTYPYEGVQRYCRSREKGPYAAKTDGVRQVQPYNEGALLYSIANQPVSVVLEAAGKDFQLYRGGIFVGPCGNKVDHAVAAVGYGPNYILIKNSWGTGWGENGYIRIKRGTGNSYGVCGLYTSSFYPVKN
Kind of data set: Inhibition of Carica papaya papain. More on the design: concentration or dose not given beside the values. As to conditions: concentration not given here.

The test system of another data set is Bacillus anthracis. Kind of data set: (§1) Inhibition of Bacillus anthracis sortase A. More on the design: concentration or dose not given beside the values. As to conditions: concentration not given here.
For data set [1], the target named is T2, Sortase A (Staphylococcus aureus) (UniProt Q9S446).
T2 sequence (whole entry): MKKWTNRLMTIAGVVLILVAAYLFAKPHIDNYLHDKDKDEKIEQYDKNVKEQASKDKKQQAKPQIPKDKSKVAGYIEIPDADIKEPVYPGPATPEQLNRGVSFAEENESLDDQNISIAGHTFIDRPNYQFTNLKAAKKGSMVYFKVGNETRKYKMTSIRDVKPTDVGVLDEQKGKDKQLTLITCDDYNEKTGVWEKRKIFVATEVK
Kind of data set: Inhibition of Staphylococcus aureus sortase A at 10 ng. Summed up:
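Purified S. aureus SrtA (2 μM) preincubated with 10 ng compound in DMSO for 1 h at 25 °C. FRET substrate a-LPETG-d was then added to 2 μM in 5 mM CaCl2, 150 mM NaCl, 50 mM Tris-HCl pH 7.5, and incubated 24 h at 37 °C. Fluorescence read at ex 320/em 420 nm. Screened in duplicate; % inhibition = 100 − (well/plate positive-control mean ×100).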

For the next data set, the target named is T3, Sortase A (Staphylococcus aureus, UniProt Q9S446).
T3 sequence (Q9S446 whole entry): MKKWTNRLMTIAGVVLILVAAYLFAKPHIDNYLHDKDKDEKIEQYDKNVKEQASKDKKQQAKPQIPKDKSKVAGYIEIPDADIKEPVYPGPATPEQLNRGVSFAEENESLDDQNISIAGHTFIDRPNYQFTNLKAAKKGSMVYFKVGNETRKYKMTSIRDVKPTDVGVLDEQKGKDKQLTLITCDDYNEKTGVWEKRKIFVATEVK
Kind of data set: (§2) Inhibition of Staphylococcus aureus sortase A.

A short description of data set [2]: Inhibition of Bacillus anthracis sortase C.
The nature of data set [3]: Inhibition of Bacillus anthracis sortase B.
Data set [4] has as its target T2, Sortase A (Staphylococcus aureus). Described as §2.
A short description of data set [5]: as §1.
Substrate in data set [6]: CN(C)CCC(=O)c1cccs1
The following applies: Staphylococcus aureus; 50 uM.

Substrate in data set [7]: CN(C)CCC(=O)c1ccc(Cl)c(Cl)c1
The following applies: Staphylococcus aureus; 200 uM.

Activity calls are given as the source filed them. The rule behind the calls is not given here.

A word on the inhibition: it is the share of the control response that was lost under treatment. Take `O=C(CCNc1ccccc1)c1cccc([N+](=O)[O-])c1`: the results for the inhibition (on Papain (Carica papaya); with Bacillus anthracis; in [1]) were 34%, 87.3% and 66%, respectively.

Consider `CCOC(=O)N1CCN(CCC(=O)c2ccc(Br)cc2)CC1`, for which the figures for the inhibition (at Papain (Carica papaya); with Bacillus anthracis; in data set [1]) were 48.5%, 90.7% and 80.2%, respectively.

Take `Cc1ccc(C(=O)CCN2CCOCC2)cc1`: the inhibition came out at 31.2% at Papain (Carica papaya), 88.9% in the data set with Bacillus anthracis and 56.9% in data set [1].

`O=C(CCN1CCOCC1)c1ccc(F)cc1`: the inhibition against Papain (Carica papaya) turned out to be 46.6%; in the data set on Bacillus anthracis, 89.1%; in [1], 47.2%.

The Ki is a measure of affinity in units of concentration, obtained from inhibition or displacement. As to `C=CC(=O)c1cccs1`, on Sortase A, the Ki was 69 µM.

The IC50 is the concentration at which inhibition is half-maximal. As to `CN(C)CCC(=O)c1ccc(Cl)c(Cl)c1`, the half-maximal inhibitory concentration (IC50) stood at 20 µM in data set [2], 14 µM in data set [3] and 15 µM against Sortase A. The inhibition at Papain (Carica papaya) stood at 49.3%; in the data set on Bacillus anthracis it was 90.4%; in [1], 89.6%. For the same molecule, at Sortase A, the inhibitory constant (Ki) is 15.7 µM.

Consider `CN(C)CCC(=O)c1ccc(S(C)(=O)=O)cc1`, for which the inhibition against Papain (Carica papaya) was 37.1%; in the data set with Bacillus anthracis, 91.3%; in data set [1], 69.8%.

Take `O=C(CCN1CCOCC1)c1ccc(Cl)cc1`: the inhibition against Papain (Carica papaya) was determined as 50.4%; in the data set on Bacillus anthracis, 90.6%; in [1] it was 84.4%.

In the case of `CN(C)CCC(=O)c1cccc([N+](=O)[O-])c1`, the inhibition on Papain (Carica papaya) was 47.2%; in the data set with Bacillus anthracis it was 90.2%; in data set [1], 54.3%.

Consider `C=CC(O)c1cccs1` (racemic), for which the outcome in data set [4] was inactive.

In the case of `CC1CCCN(CCC(=O)c2ccc(Br)cc2)C1` (stereo not given), the inhibition against Papain (Carica papaya) stood at 33.8%; with Bacillus anthracis it was 83.7%; in data set [1] it was 56.9%.

`CN(C)CCC(=O)c1cccs1`: the half-inhibitory concentration (IC50) is 15 µM in data set [2], 4.8 µM in [5], 34 µM in data set [3] and 47 µM at Sortase A. In addition, the inhibition came to 19.1% against Papain (Carica papaya), 90.7% in the data set with Bacillus anthracis and 54.8% in data set [1]. Besides, the affinity on Sortase A corresponds to a Ki of 93.2 µM.

B1: Sortase A (Staphylococcus aureus), Q9S446 (protein)
chain: MKKWTNRLMTIAGVVLILVAAYLFAKPHIDNYLHDKDKDEKIEQYDKNVKEQASKDKKQQAKPQIPKDKSKVAGYIEIPDADIKEPVYPGPATPEQLNRGVSFAEENESLDDQNISIAGHTFIDRPNYQFTNLKAAKKGSMVYFKVGNETRKYKMTSIRDVKPTDVGVLDEQKGKDKQLTLITCDDYNEKTGVWEKRKIFVATEVK
In general, Km refers to the concentration of substrate that gives half-maximal velocity. Regarding B1, in data set [6], the Km was found to be 5.8 µM and the Vmax is 88.8 s⁻¹. In addition, in data set [7], the Km is 5.91 µM and the Vmax turned out to be 58 s⁻¹.
